Not all results are given here.
Apaf-1 act – activators of human Apaf-1 apoptosome | activity change, negative = activation, % at 20 µM | Apaf-1 apoptosome caspase-3 activation, DEVD-Rh110 fluorescence; active compounds read low | hit rate 0.31% among 330,000 | AID 489031;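 active means activity change at or below -40% at 20 µM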
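Schedule: 30 min preincubation, 50 min reaction, room temperature / System: biochemical Apaf-1 apoptosome reconstitution / Medium: 20 mM HEPES pH 7.5 with CHAPS, BSA / Evaluation: Caspase-3 cleavage activity downstream of Apaf-1 activation / Detection: Caspase-3-released Rh110 fluorescence, 540 nm emission, 480 nm excitation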
Rh110 interf act – counter-screen for Apaf-1 activators: fluorescence interference; shares compounds with Apaf-1 act; Rh110 fluorescence interference, quenched caspase reaction, Ex480/Em540; fluorescence interference (activity change), % at 20 µM, hits read low; 980 tested, under 10 active; AID 504616;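 active means mean activity change at or below -40% when tested at 20 µM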
Apaf-1 act conf2 – confirmation of human Apaf-1 activators; reconstituted apoptosome caspase-3 activity, DEVD-Rh110 fluorescence; active compounds read low; hit rate 5% among 980; activity change, negative = activation, % at 20 µM; shares compounds with Apaf-1 act;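 active means mean activity change at or below -40%, meaning activation of 40% or more, at 20 µM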
Starred values were filed as active, the others as inactive.

SMILES	Apaf-1 act	others
NC(=O)C1CCN(C2=C(NS(=O)(=O)c3ccc(Br)cc3)C(=O)c3ccccc3C2=O)CC1	65.5
CC(=O)OC1=C(O)C(=O)c2ccccc2C1=O	59.0
CN(C)c1cccc2c1c(NS(=O)(=O)c1cn(C)cn1)nn2C	61.9
Cc1cc(C(=O)NC(=S)Nc2cccc(C(=O)O)c2C)ccc1[N+](=O)[O-]	-53.7*	Rh110 interf act=-0.4;Apaf-1 act conf2=10.8
Cc1c(CCOC(=O)C2C3CC4CC(C3)CC2C4)sc[n+]1CC(=O)c1ccc(Br)cc1 (stereo unspecified)	50.2
CC1CCN(C2=C(NS(=O)(=O)c3ccc(Cl)cc3)C(=O)c3ccccc3C2=O)CC1	46.4
Cc1cccc(NC(=O)NCc2ccc3c(c2)cc(C)n3C)c1	54.0
NNc1nc2c(Cl)c(Cl)ccc2s1	-59.0*	Rh110 interf act=0.0;Apaf-1 act conf2=10.2
Cc1cc(C)c2sc(N(CCCN(C)C)C(=O)c3ccc(S(=O)(=O)N(C)C4CCCCC4)cc3)nc2c1	40.1
C#CCOCCOCCOCCNc1nc(N2CCN(C(=O)CCCCCCCCCCNC(=O)[C@H]([C@@H](C)CC)n3cc(CCCCN=C(N)N)nn3)CC2)nc(N2CCN(C(=O)CCCCCCCCCCNC(=O)[C@H](CO)n3cc(CCCCCN)nn3)CC2)n1	85.1
CC(C)N(C(=O)[C@H]1C[C@H](CC(=O)NCCC2=CCCCC2)C(=O)N2CCc3c([nH]c4ccc(Cl)cc34)[C@]12C)C(C)C	43.9
CC1CCCCC1NC(=O)Cn1nnc2ccccc2c1=O (stereo unspecified)	-197.9*	Rh110 interf act=8.2;Apaf-1 act conf2=23.6
CN(C)CCOc1ccc(-c2c(-c3ccccc3)sc3ccccc23)cc1	77.5
Oc1ccc(/C=N/Nc2cc(N3CCCC3)nc(N3CCCC3)n2)cc1O	59.7
N#Cc1c(N)n(CCNC(=O)c2ccc(Cl)cc2)c2nc3ccccc3nc12	66.5
CC(=O)CCc1ccc(OCC(O)CNC2CCCc3ccccc32)cc1 (stereo unspecified)	65.0
COc1ccc(-c2coc3c(CN4CCCCC4)c(O)c(CN4CCCCC4)c(O)c3c2=O)cc1	42.5

Assay outcomes from PubChem.
